The text below walks through data of ChEMBL document CHEMBL1177669, “Synthesis and biological study of 3-(phenylsulfonyl)thieno[2,3-e][1,2,3]triazolo[1,5-a]pyrimidines as potent and selective serotonin 5-HT6 receptor antagonists” (Bioorg Med Chem, 2010).

Experiment [1] deals with T1, 5-hydroxytryptamine receptor 6 (Homo sapiens, UniProt P50406). Put plainly: Antagonist activity at human recombinant 5HT6 receptor expressed in HEK293 cells assessed as inhibition of serotonin-induced cAMP production. The format is functional, cell-based. The method in brief:
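HEK293 cells stably expressing recombinant human 5-HT6R, stimulated with serotonin. cAMP from adenylyl cyclase measured by LANCE. Compounds screened at 5 and 10 μM. IC50 determined for compounds giving more than 50% inhibition of cAMP synthesis at 5 μM.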

Experiment [2] addresses T1, 5-hydroxytryptamine receptor 6. Put plainly: Binding affinity to human recombinant 5HT6 receptor expressed in HEK293 cells by radioligand displacement assay. Format: cell-based. The method in brief:
(§1)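 Competitive radioligand binding at the 5-HT6 receptor, run by MDS Pharma Services as part of a serotonin receptor panel. IC50 and Ki values derived.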

For experiment [3] the target is unchanged. Description: Binding affinity to 5HT6 receptor. The method, boiled down: as §1
For experiment [4] the target is unchanged. Put plainly: Displacement of radioligand from human recombinant 5HT6 receptor in competitive radioligand binding assay.

SMILES strings stand for the structures.

T1 sequence (P50406 whole entry): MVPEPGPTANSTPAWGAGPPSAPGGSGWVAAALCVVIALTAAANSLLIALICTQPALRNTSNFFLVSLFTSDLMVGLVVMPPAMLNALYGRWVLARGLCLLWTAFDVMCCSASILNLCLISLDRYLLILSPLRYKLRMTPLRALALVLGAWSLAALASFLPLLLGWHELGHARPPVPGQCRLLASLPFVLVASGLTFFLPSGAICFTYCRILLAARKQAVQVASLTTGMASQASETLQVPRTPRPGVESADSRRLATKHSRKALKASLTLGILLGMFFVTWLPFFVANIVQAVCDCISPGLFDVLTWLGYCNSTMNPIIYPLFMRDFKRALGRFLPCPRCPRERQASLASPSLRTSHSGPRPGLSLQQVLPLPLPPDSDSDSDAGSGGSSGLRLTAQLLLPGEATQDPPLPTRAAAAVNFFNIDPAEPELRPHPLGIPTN

As to `O=S(=O)(c1ccccc1)c1nnn2c1nc(NCc1ccco1)c1sccc12`, in experiment [1], the IC50 turned out to be 40 nM. Further, in experiment [2], the IC50 is 6.1 nM and the Ki was determined as 2.8 nM.
Turning to `CN(C)CCNc1nc2c(S(=O)(=O)c3ccccc3)nnn2c2ccsc12`, the IC50 in experiment [2] is over 300 nM.
As to `CC(C)CCNc1nc2c(S(=O)(=O)c3ccc(Br)cc3)nnn2c2ccsc12`, in experiment [2], the half-maximal inhibitory concentration (IC50) was found to be 34.3 nM and the Ki was 15.9 nM.
Consider `O=S(=O)(c1ccccc1)c1nnn2c1nc(NC1CCCCC1)c1sccc12`, for which, in experiment [1], the IC50 stood at 200 nM. In experiment [2], the IC50 amounted to 6.9 nM and the inhibition constant Ki is 3.2 nM.
For `Cc1ccc(C)c(S(=O)(=O)c2nnn3c2nc(NC(C)C)c2sccc23)c1`, the results for the IC50 in experiment [1] and in experiment [2] were 350 nM and 28.3 nM, respectively.
As for `CCC(C)Nc1nc2c(S(=O)(=O)c3ccccc3)nnn2c2ccsc12` (stereo not given), the IC50 in experiment [3] came to 9.6 nM.
With `CN(C)CCN(C)c1nc2c(S(=O)(=O)c3ccccc3)nnn2c2ccsc12`, the figures for the IC50 in experiment [1] and in experiment [2] were 870 nM and over 300 nM, respectively.
In the same order, the values of `CN(Cc1cccnc1)c1nc2c(S(=O)(=O)c3ccccc3)nnn2c2ccsc12` are 500 nM and over 30 nM.
For the compound `O=S(=O)(c1cccc(Cl)c1)c1nnn2c1nc(NCc1cccnc1)c1sccc12`, the IC50 in experiment [1] was 1250 nM. Further, in experiment [2], the IC50 was determined as 31.7 nM and the inhibitory constant (Ki) stood at 14.7 nM.
Turning to `CC12CC3CC(C)(C1)CC(Nc1nc4c(S(=O)(=O)c5ccccc5)nnn4c4ccsc14)(C3)C2`, in experiment [2], the 50% inhibitory concentration (IC50) stood at 56.7 nM and the Ki stood at 26.3 nM.
On to `O=S(=O)(c1ccccc1)c1nnn2c1nc(NC1CCCC1)c1sccc12`, for which the concentration for half-maximal inhibition (IC50) in experiment [1] is 140 nM. In addition, in experiment [2], the half-maximal inhibitory concentration (IC50) was determined as 11.9 nM and the Ki was determined as 5.5 nM.
On to `Cc1ccc(C)c(S(=O)(=O)c2nnn3c2nc(NCCC(C)C)c2sccc23)c1`, for which the IC50 in experiment [1] is 860 nM.
Same read-out and setting: then `COc1ccccc1CNc1nc2c(S(=O)(=O)c3ccc(Br)cc3)nnn2c2ccsc12`, with 930 nM; and `COc1ccccc1CNc1nc2c(S(=O)(=O)c3ccc(C)c(C)c3)nnn2c2ccsc12`, with 470 nM.
With `O=S(=O)(c1cccc(Cl)c1)c1nnn2c1nc(NCc1ccc(F)cc1)c1sccc12`, the IC50 in experiment [1] came out at 480 nM.
Turning to `O=S(=O)(c1ccc(Cl)cc1)c1nnn2c1nc(NC1CCCCC1)c1sccc12`, the IC50 in experiment [1] is 960 nM.
`Cc1ccc(C)c(S(=O)(=O)c2nnn3c2nc(N2CCOCC2)c2sccc23)c1`: the IC50 in experiment [1] is 1930 nM.
Still for that read-out and setting: then `COCCNc1nc2c(S(=O)(=O)c3ccccc3)nnn2c2ccsc12`, with 190 nM; and `COc1ccccc1CNc1nc2c(S(=O)(=O)c3ccc(C)cc3)nnn2c2ccsc12`, with 580 nM.
With `Cc1ccc(C)c(S(=O)(=O)c2nnn3c2nc(NCCCc2ccccc2)c2sccc23)c1`, the IC50 in experiment [1] is 1220 nM.
Take `O=S(=O)(c1ccc(Cl)cc1)c1nnn2c1nc(NCc1ccccc1)c1sccc12`: in experiment [1], the half-maximal inhibitory concentration (IC50) worked out at 270 nM.
On the same count and under the same terms, for `CCN(Cc1ccccc1)c1nc2c(S(=O)(=O)c3ccc(Br)cc3)nnn2c2ccsc12` the value was 580 nM.
Consider `Cc1ccc(S(=O)(=O)c2nnn3c2nc(NC2CCCCCC2)c2sccc23)cc1`, for which the IC50 in experiment [1] was 790 nM.
Same read-out and setting: then `CC(Nc1nc2c(S(=O)(=O)c3ccc(Br)cc3)nnn2c2ccsc12)c1ccccc1` (stereo not given), with 540 nM.
Consider `CC(Nc1nc2c(S(=O)(=O)c3ccccc3)nnn2c2ccsc12)C12CC3CC(CC(C3)C1)C2` (stereo not given), for which, in experiment [2], the IC50 turned out to be 221 nM and the Ki is 103 nM.
The corresponding values for `O=S(=O)(c1ccc(Br)cc1)c1nnn2c1nc(NCc1ccc3c(c1)OCO3)c1sccc12` are 62.1 nM and 28.8 nM.
Regarding `Cc1ccc(S(=O)(=O)c2nnn3c2nc(NCCc2ccccc2)c2sccc23)cc1`, in experiment [1], the IC50 was 960 nM.
Take `COc1ccccc1CNc1nc2c(S(=O)(=O)c3ccc(Cl)cc3)nnn2c2ccsc12`: in experiment [1], the 50% inhibitory concentration (IC50) came out at 1150 nM.
The same measure, in the same setting: for `CCCCNc1nc2c(S(=O)(=O)c3cccc(Cl)c3)nnn2c2ccsc12` the value was 60 nM; for `COCCCNc1nc2c(S(=O)(=O)c3ccc(C)c(C)c3)nnn2c2ccsc12`, 2380 nM; for `COc1cccc(Nc2nc3c(S(=O)(=O)c4ccc(C)c(C)c4)nnn3c3ccsc23)c1`, 860 nM.
On the same count and under the same terms, for `Cc1ccc(S(=O)(=O)c2nnn3c2nc(NCCC(C)C)c2sccc23)cc1` the value was 580 nM.
Regarding `O=S(=O)(c1ccccc1)c1nnn2c1nc(N1CCCC1)c1sccc12`, in experiment [2], the IC50 is 188 nM and the inhibition constant (Ki) was determined as 87.5 nM.
In the case of `O=S(=O)(c1ccccc1)c1nnn2c1nc(NCc1cccs1)c1sccc12`, the IC50 in experiment [1] stood at 110 nM. Moreover, in experiment [2], the IC50 came out at 3.6 nM and the Ki turned out to be 1.7 nM.
As to `COCCCNc1nc2c(S(=O)(=O)c3ccc(Cl)cc3)nnn2c2ccsc12`, the concentration for half-maximal inhibition (IC50) in experiment [1] is over 5000 nM.
Regarding `Cc1ccc(C)c(S(=O)(=O)c2nnn3c2nc(N(C)Cc2ccccc2)c2sccc23)c1`, the 50% inhibitory concentration (IC50) in experiment [1] was determined as 1480 nM.
Same read-out and setting: for `O=S(=O)(c1cccc(Cl)c1)c1nnn2c1nc(NCc1cccs1)c1sccc12` the value was 150 nM; for `CC(C)Nc1nc2c(S(=O)(=O)c3ccc(Cl)cc3)nnn2c2ccsc12`, 1200 nM.
As to `O=S(=O)(c1ccccc1)c1nnn2c1nc(NCCc1ccccc1)c1sccc12`, the IC50 in experiment [1] was 1160 nM.
The same measure, in the same setting: for `COCCCNc1nc2c(S(=O)(=O)c3cccc(Cl)c3)nnn2c2ccsc12` the value was 150 nM; for `COc1ccccc1CNc1nc2c(S(=O)(=O)c3ccccc3)nnn2c2ccsc12`, 290 nM.
The same measure, in the same setting: then `O=S(=O)(c1ccccc1)c1nnn2c1nc(NCc1ccc3c(c1)OCO3)c1sccc12`, with 290 nM.
On the same count and under the same terms, for `Cc1ccc(S(=O)(=O)c2nnn3c2nc(N(C)Cc2ccccc2)c2sccc23)cc1C` the value was 1330 nM.
For `CCCCNc1nc2c(S(=O)(=O)c3ccccc3)nnn2c2ccsc12`, in experiment [1], the IC50 was 69 nM.
As for `CCc1ccc(S(=O)(=O)c2nnn3c2nc(N(CC)CC)c2sccc23)cc1`, the IC50 in experiment [1] is 1900 nM.
On the same count and under the same terms, then `O=S(=O)(c1cccc(Cl)c1)c1nnn2c1nc(N1CCOCC1)c1sccc12`, with 1040 nM.
Take `Cc1ccc(S(=O)(=O)c2nnn3c2nc(NCc2cccs2)c2sccc23)cc1C`: the concentration for half-maximal inhibition (IC50) in experiment [1] is 90 nM.
Turning to `Cc1ccc(C)c(S(=O)(=O)c2nnn3c2nc(N)c2sccc23)c1`, the IC50 in experiment [1] is 1220 nM. Moreover, in experiment [2], the concentration for half-maximal inhibition (IC50) was 99.1 nM and the Ki was 46 nM.
On to `COc1ccccc1CNc1nc2c(S(=O)(=O)c3cccc(Cl)c3)nnn2c2ccsc12`, for which the IC50 in experiment [1] stood at 780 nM.
Regarding `COCCNc1nc2c(S(=O)(=O)c3cccc(Cl)c3)nnn2c2ccsc12`, the half-inhibitory concentration (IC50) in experiment [1] was 110 nM.
Same read-out and setting: for `Cc1ccc(C)c(Nc2nc3c(S(=O)(=O)c4cccc(Cl)c4)nnn3c3ccsc23)c1` the value was 740 nM.
For `Cc1ccc(S(=O)(=O)c2nnn3c2nc(NCCC(C)C)c2sccc23)cc1C`, the half-maximal inhibitory concentration (IC50) in experiment [1] was 46 nM.
On the same count and under the same terms, then `Cc1ccc(S(=O)(=O)c2nnn3c2nc(Nc2ccc(Cl)cc2)c2sccc23)cc1C`, with 1430 nM.
In the case of `O=S(=O)(c1ccccc1)c1nnn2c1nc(NCC1CCCO1)c1sccc12` (stereo not given), the IC50 in experiment [1] amounted to 63 nM. Besides, in experiment [2], the concentration for half-maximal inhibition (IC50) was 17.5 nM and the inhibitory constant (Ki) is 8.1 nM.
For the compound `CC(C)Nc1nc2c(S(=O)(=O)c3ccccc3)nnn2c2ccsc12`, the IC50 in experiment [1] came out at 370 nM; in experiment [2], 65 nM. Also, the inhibitory constant (Ki) in experiment [2] came out at 30.2 nM.
Regarding `O=S(=O)(c1ccccc1)c1nnn2c1nc(NCc1ccccc1Cl)c1sccc12`, the half-inhibitory concentration (IC50) in experiment [1] was 32 nM.
Consider `Cc1ccc(S(=O)(=O)c2nnn3c2nc(NCc2cccc(Cl)c2)c2sccc23)cc1`, for which the IC50 in experiment [1] is 120 nM.
In the case of `Cc1ccc(S(=O)(=O)c2nnn3c2nc(NC2CCCCC2)c2sccc23)cc1C`, the IC50 in experiment [1] was 820 nM.
Same read-out and setting: then `Cc1ccc(C)c(S(=O)(=O)c2nnn3c2nc(N2CCC(C)CC2)c2sccc23)c1`, with 1990 nM.
As for `CN(C)c1nc2c(S(=O)(=O)c3ccccc3)nnn2c2ccsc12`, the half-inhibitory concentration (IC50) is over 30 nM in experiment [2] and over 300 nM in experiment [4].
For the compound `COc1cccc(Nc2nc3c(S(=O)(=O)c4ccc(C(C)C)cc4)nnn3c3ccsc23)c1`, the concentration for half-maximal inhibition (IC50) in experiment [1] was 900 nM.
On the same count and under the same terms, for `O=S(=O)(c1cccc(Cl)c1)c1nnn2c1nc(NCCc1ccccc1)c1sccc12` the value was 820 nM; for `COCCCNc1nc2c(S(=O)(=O)c3ccc(Br)cc3)nnn2c2ccsc12`, over 5000 nM; for `COc1cccc(CNc2nc3c(S(=O)(=O)c4ccccc4)nnn3c3ccsc23)c1`, 1370 nM.
Consider `O=S(=O)(c1ccccc1)c1nnn2c1nc(NCc1cccnc1)c1sccc12`, for which the results for the IC50 in experiment [1] and in experiment [2] were 260 nM and over 30 nM, respectively.
Regarding `O=S(=O)(c1cccc(Cl)c1)c1nnn2c1nc(Nc1ccccc1)c1sccc12`, the IC50 in experiment [1] was found to be 920 nM.
The same measure, in the same setting: then `Cc1ccc(S(=O)(=O)c2nnn3c2nc(NCc2ccc(F)cc2)c2sccc23)cc1C`, with 520 nM; and `CCN(Cc1ccccc1)c1nc2c(S(=O)(=O)c3cccc(Cl)c3)nnn2c2ccsc12`, with 540 nM.
On the same count and under the same terms, then `O=S(=O)(c1ccc(Cl)cc1)c1nnn2c1nc(NCc1cccs1)c1sccc12`, with 650 nM.
